Here are results for 1 compound from ChEMBL document CHEMBL3297713, “Discovery, optimization, and biological evaluation of 5-(2-(trifluoromethyl)phenyl)indazoles as a novel class of transient receptor potential A1 (TRPA1) antagonists” (J Med Chem, 2014).

Data set [1] concerns the target Transient receptor potential cation channel subfamily A member 1 (Mus musculus) (UniProt Q8BLA8). The data set can be described thus: (§1) Antagonist activity at mouse TRPA1 expressed in CHO-TREX cells assessed as inhibition of cinnamaldehyde-induced calcium flux incubated 10 mins prior to cinnamaldehyde addition by FLIPR assay relative to control. The data set is classed as cell-based. Also noted: concentration or dose not given beside the values. An outline of the steps: (§2)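 TRPA1-expressing CHO-TREX cells, channel expression induced with tetracycline (0.5 µg/mL human, 1 µg/mL mouse or rat). Cells loaded with Fluo4-AM for 90 min at room temperature, washed, then test agent added in HBSS/20 mM HEPES/2.5 mM probenecid/0.1% BSA. Agonist added 10 min later at EC80: human cinnamaldehyde 30 µM, AITC 2.5 µM, dibenzoxazepine-carboxamide 5 nM; rat and mouse cinnamaldehyde 40 µM. FLIPR calcium flux; mean of triplicates fitted to sigmoidal dose-response curves.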

The target in data set [2] is Transient receptor potential cation channel subfamily A member 1 (Mus musculus, UniProt Q8BLA8). Described as §1. It is filed as cell-based. In outline:
as §2

Data set [3] concerns the target Transient receptor potential cation channel subfamily M member 8 (Homo sapiens, UniProt Q7Z2W7). The data set can be described thus: Antagonist activity at human TRPM8 expressed in CHOK1 cells assessed as inhibition of menthol-induced calcium flux incubated 10 mins prior to menthol addition by FLIPR assay relative to control. It is filed as cell-based, CHO-K1.
In data set [4] the test system is CHO-K1. The data set can be described thus: Selectivity ratio of IC50 for human TRPV1 expressed in CHOK1 cells to IC50 for human TRPA1 expressed in CHO-TREX cells. It is filed as cell-based. An outline of the steps:
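Stable hTRPV1 CHO-K1 and tetracycline-induced (0.5 µg/mL) hTRPA1 CHO-TREX cells were loaded with Fluo4-AM for 90 min at room temperature and read on FLIPR. Antagonist preincubation was 10 min before EC80 agonist: capsaicin 40 nM (TRPV1); cinnamaldehyde 30 µM, AITC 2.5 µM or dibenzoxazepine carboxamide 5 nM (TRPA1). Buffer contained probenecid and BSA. IC50s were fitted from triplicate means of max−min calcium signal.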

In data set [5] the test system is CHO-K1. The data set can be described thus: Selectivity ratio of IC50 for human TRPV3 expressed in CHOK1 cells to IC50 for human TRPA1 expressed in CHO-TREX cells. The data set is classed as cell-based. An outline of the steps: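 Calcium influx was measured by FLIPR in Fluo4-AM-loaded cells: hTRPV3 CHO-K1 challenged with 40 µM 2-APB, and hTRPA1 CHO-TREX (0.5 µg/mL tetracycline) challenged with 30 µM cinnamaldehyde, 2.5 µM AITC or 5 nM dibenzoxazepine carboxamide, all at EC80. Compounds were added 10 min ahead of agonist in HEPES-buffered HBSS with probenecid. Sigmoidal curves were fitted to triplicate means.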

Data set [6] has as its system CHO-K1. In words: Selectivity ratio of IC50 for human TRPM8 expressed in CHOK1 cells to IC50 for human TRPA1 expressed in CHO-TREX cells. It is filed as cell-based. An outline of the steps:
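FLIPR calcium-flux antagonist assays with Fluo4-AM loading (90 min, room temperature) in HBSS/20 mM HEPES/2.5 mM probenecid/0.1% BSA. Compound added 10 min before agonist at EC80: 40 µM menthol for CHO-K1 hTRPM8; for tetracycline-induced (0.5 µg/mL) CHO-TREX hTRPA1, 30 µM cinnamaldehyde, 2.5 µM AITC or 5 nM dibenzoxazepine carboxamide. Response is maximum minus minimum. IC50s come from sigmoidal fits of triplicate means.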

The target of data set [7] is Transient receptor potential cation channel subfamily A member 1 (Homo sapiens, UniProt O75762). The data set can be described thus: Antagonist activity at human TRPA1 expressed in CHO-TREX cells assessed as inhibition of dibenzo[b,f ][1,4]oxazepine-4-carboxamide-induced calcium flux incubated 10 mins prior to dibenzo[b,f ][1,4]oxazepine-4-carboxamide addition by FLIPR assay relative to control. The data set is classed as cell-based. An outline of the steps: as §2
On the technique in general: Calcium flux is commonly read through the fluorescence of an indicator in the cells.

A short description of data set [8]: Volume of distribution at steady state in Wistar rat at 5 mg/kg, iv. It is filed as ADME, organism-based. Also noted: dose 5 mg/kg, route intravenous. The conditions noted are these: in vivo, read-out: Vdss. In outline:
(§3)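 Wistar rats given 5 mg/kg i.v. at 2.5 mg/mL in 10% EtOH/30% PEG300/60% solutol.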

A short description of data set [9]: Half life in Wistar rat at 5 mg/kg, iv. The conditions noted are these: in vivo. Also noted: dose 5 mg/kg, route intravenous. It is filed as ADME, organism-based. In outline:
as §3

In data set [10] the test system is Rattus norvegicus. The data set can be described thus: Reversal of FCA-induced mechanical hyperalgesia in po dosed Wistar rat after 1 hr. The data set is classed as functional. In outline:
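Paw withdrawal thresholds taken in both hind paws before and 72 h after intraplantar complete Freund's adjuvant in one paw. Oral vehicle (0.5% methylcellulose/0.5% Tween 80) or 3, 10 or 30 mg/kg given, with thresholds read at 1, 3 and 6 h. % reversal = (postdose − predose)/(naive − predose) × 100. D50 is the dose calculated to give 50% reversal.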

Data set [11] can be described thus: Half life in Balb/C mouse at 5 mg/kg, iv. It is filed as ADME, organism-based. Also noted: dose 5 mg/kg, route intravenous. The following applies: in vivo. In outline:
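Balb/C mice given 5 mg/kg i.v. at 2.5 mg/mL in 10% EtOH/30% PEG300/60% solutol.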

Data set [12] in a line: AUC in Balb/C mouse at 20 mg/kg, po. The data set is classed as ADME, organism-based. Also noted: dose 20 mg/kg, route oral. The following applies: plasma. An outline of the steps:
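Balb/C mice dosed by oral gavage at 20 mg/kg as a suspension in 0.5% methylcellulose/0.5% Tween80.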

For data set [13], the system named is Rattus norvegicus. In words: Induction of hyperthermia in naive rat at 10 to 100 mg/kg, po after 1 to 6 hrs. The data set is classed as organism-based. Also noted: route oral. The conditions noted are these: in vivo. In outline:
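Rat rectal temperature measured by probe before and 1, 3 and 6 h after oral vehicle (0.5% methylcellulose/0.5% Tween 80) or 10, 30 or 100 mg/kg p.o. WIN55,212-2 (6 mg/kg s.c.) served as comparator.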

Sequence of Transient receptor potential cation channel subfamily A member 1 (Homo sapiens, UniProt O75762) (O75762 whole entry): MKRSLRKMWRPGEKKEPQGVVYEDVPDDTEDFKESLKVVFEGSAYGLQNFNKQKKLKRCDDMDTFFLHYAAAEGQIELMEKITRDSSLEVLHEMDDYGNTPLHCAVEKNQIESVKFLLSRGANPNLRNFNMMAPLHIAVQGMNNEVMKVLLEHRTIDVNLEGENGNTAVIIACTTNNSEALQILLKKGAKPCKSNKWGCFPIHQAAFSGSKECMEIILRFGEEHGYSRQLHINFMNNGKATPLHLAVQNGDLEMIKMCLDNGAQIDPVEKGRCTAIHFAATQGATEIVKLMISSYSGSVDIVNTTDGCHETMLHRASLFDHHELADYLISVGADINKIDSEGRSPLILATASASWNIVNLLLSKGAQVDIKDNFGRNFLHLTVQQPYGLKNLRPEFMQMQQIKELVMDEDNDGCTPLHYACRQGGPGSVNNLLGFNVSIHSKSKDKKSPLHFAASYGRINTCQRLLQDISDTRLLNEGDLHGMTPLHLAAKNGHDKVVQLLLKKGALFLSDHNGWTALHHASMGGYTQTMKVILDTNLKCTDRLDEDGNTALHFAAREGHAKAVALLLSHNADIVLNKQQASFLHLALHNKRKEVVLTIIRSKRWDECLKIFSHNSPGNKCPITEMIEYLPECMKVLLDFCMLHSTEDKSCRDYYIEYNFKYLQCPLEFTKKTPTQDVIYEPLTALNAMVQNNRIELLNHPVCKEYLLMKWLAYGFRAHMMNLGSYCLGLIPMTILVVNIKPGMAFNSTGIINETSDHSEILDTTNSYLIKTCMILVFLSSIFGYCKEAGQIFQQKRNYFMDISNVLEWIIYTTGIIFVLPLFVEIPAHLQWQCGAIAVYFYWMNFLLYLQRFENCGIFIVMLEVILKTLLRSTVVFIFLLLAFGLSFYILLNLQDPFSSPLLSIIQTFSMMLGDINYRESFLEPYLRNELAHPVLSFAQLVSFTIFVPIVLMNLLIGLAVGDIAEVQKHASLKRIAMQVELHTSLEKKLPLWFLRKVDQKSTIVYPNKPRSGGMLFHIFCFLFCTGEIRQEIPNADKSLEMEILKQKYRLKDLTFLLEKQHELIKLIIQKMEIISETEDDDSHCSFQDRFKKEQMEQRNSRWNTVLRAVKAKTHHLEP
Sequence of Transient receptor potential cation channel subfamily A member 1 (Mus musculus, UniProt Q8BLA8) (Q8BLA8 whole entry): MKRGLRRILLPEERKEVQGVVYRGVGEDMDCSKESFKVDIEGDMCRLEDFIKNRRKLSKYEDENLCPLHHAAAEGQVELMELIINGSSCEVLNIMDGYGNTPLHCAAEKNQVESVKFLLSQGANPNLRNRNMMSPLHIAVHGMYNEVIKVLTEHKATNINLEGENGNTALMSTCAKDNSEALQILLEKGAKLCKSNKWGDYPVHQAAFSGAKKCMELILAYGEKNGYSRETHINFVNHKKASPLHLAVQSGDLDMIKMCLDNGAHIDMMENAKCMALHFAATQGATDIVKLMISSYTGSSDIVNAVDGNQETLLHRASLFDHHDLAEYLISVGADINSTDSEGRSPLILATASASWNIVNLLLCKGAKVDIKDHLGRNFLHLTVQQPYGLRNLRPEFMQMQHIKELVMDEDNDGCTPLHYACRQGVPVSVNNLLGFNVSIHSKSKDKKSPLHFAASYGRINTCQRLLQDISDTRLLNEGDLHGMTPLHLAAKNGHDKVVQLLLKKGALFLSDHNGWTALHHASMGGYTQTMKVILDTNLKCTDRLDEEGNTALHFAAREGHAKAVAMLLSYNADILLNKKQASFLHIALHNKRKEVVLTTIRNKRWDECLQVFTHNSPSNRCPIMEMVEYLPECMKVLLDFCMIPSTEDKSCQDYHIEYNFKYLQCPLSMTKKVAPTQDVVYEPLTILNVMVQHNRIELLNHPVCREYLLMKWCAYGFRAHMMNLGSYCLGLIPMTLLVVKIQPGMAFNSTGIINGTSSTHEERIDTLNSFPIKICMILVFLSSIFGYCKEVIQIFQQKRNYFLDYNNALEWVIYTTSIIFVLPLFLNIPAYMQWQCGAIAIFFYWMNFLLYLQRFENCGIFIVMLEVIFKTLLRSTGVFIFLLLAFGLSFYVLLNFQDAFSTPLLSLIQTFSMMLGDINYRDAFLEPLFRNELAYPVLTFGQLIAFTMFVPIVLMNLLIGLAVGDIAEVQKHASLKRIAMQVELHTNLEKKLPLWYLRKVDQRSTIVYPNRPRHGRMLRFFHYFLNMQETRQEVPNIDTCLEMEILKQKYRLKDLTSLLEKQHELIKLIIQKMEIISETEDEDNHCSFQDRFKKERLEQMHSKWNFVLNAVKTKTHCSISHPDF
Sequence of Transient receptor potential cation channel subfamily A member 1 (Mus musculus) (Q8BLA8 whole entry): as above

As for `Cc1cc2[nH]ncc2cc1-c1ccccc1C(F)(F)F`, the inhibition in [1] amounted to 100%; in data set [3] (CHO-K1), 90%; in [7] it was 100%. In addition, the IC50 in data set [2] turned out to be 53 nM; in data set [3], 9200 nM; in data set [7] it was 20 nM. Also, the Ratio IC50 with CHO-K1 [4], in the data set on CHO-K1 [5] and in the data set on CHO-K1 [6] was > 100 each time. In addition, the Vd in [8] came out at 2.39 L/kg. For the same compound, the half-life in data set [9] is 4.3 h; in data set [11], 3.64 h. In addition, the D50 in the data set with Rattus norvegicus [10] came to 5.5 mg/kg. Further, in data set [12], the AUC was found to be 5.59 µM·h. In the data set on Rattus norvegicus [13], the Activity entry is listed as “Non-toxic”.

A word on the inhibition: it is how much of the control response was suppressed. A word on the IC50: it is the concentration at which inhibition is half-maximal. Broadly, the half-life is how long it takes for the measured level to halve. As usually defined, the AUC is concentration integrated over time.
